Assay results reported in ChEMBL document CHEMBL2010708, “Rigid Analogues of Antimitotic Indolobenzazepinones: New Insights into Tubulin Binding via Molecular Modeling” (ACS Med Chem Lett, 2011).

Tests used:
KB [1] = experiment: Antiproliferative activity against human KB cells at 10 uM after 72 hrs by fluorescence method; format: functional; conditions: read-out: GI
In short: (§1)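 KB cells. Growth inhibition was recorded as a percentage at fixed 10 and 1 μM concentrations, with IC50 determined separately for selected compounds.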

KB [2] = experiment: Antiproliferative activity against human KB cells at 1 uM after 72 hrs by fluorescence method; format: functional; conditions: read-out: GI; in short: as §1
[3] = Inhibition of tubulin polymerization
KB [4] = experiment: Antiproliferative activity against human KB cells after 72 hrs by fluorescence method; format: functional, cell-based; in short: as §1
HCT-116 [5] = experiment: Antiproliferative activity against human HCT116 cells at 10 uM after 72 hrs by fluorescence method; format: functional; conditions: HCT-116, 72 h, read-out: GI
In short: (§2)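 Panel of HCT116, MCF7 and HL60 cancer cells, each paired with a resistant counterpart (HCT15, MCF7R, HL60R). Growth inhibition was recorded as a percentage at 10 and 1 μM of test compound.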

HCT-116 [6] = experiment: Antiproliferative activity against human HCT116 cells at 1 uM after 72 hrs by fluorescence method; format: functional; conditions: HCT-116, 72 h, read-out: GI; in short: as §2
HCT-15 [7] = experiment: Antiproliferative activity against human HCT15 cells at 10 uM after 72 hrs by fluorescence method; format: functional; conditions: HCT-15, 72 h, read-out: GI; in short: as §2
HCT-15 [8] = experiment: Antiproliferative activity against human HCT15 cells at 1 uM after 72 hrs by fluorescence method; format: functional; conditions: HCT-15, 72 h, read-out: GI; in short: as §2
MCF7 [9] = experiment: Antiproliferative activity against human MCF7 cells at 10 uM after 72 hrs by fluorescence method; format: functional; conditions: MCF7, 72 h, read-out: GI; in short: as §2
MCF7 [10] = experiment: Antiproliferative activity against human MCF7 cells at 1 uM after 72 hrs by fluorescence method; format: functional; conditions: MCF7, 72 h, read-out: GI; in short: as §2
[11] = Antiproliferative activity against human MCF7/R cells at 10 uM after 72 hrs by fluorescence method; format: functional; conditions: MCF7R, read-out: GI; in short: as §2
[12] = Antiproliferative activity against human MCF7/R cells at 1 uM after 72 hrs by fluorescence method; format: functional; conditions: MCF7R, read-out: GI; in short: as §2
HL-60 [13] = experiment: Antiproliferative activity against human HL60 cells at 10 uM after 72 hrs by fluorescence method; format: functional; conditions: HL-60, 72 h, read-out: GI; in short: as §2
HL-60 [14] = experiment: Antiproliferative activity against human HL60 cells at 1 uM after 72 hrs by fluorescence method; format: functional; conditions: HL-60, 72 h, read-out: GI; in short: as §2
[15] = Antiproliferative activity against human HL60R cells at 10 uM after 72 hrs by fluorescence method; format: functional; conditions: read-out: GI; in short: as §2
[16] = Antiproliferative activity against human HL60R cells at 1 uM after 72 hrs by fluorescence method; format: functional; conditions: read-out: GI; in short: as §2

| IC50 [3] [nM] | IC50 (KB [4]) [nM] | SMILES | inhibition of growth at 10 µM (KB [1]) [%] | inhibition of growth at 1 µM (KB [2]) [%] | inhibition of growth at 10 µM (HCT-116 [5]) [%] | inhibition of growth at 1 µM (HCT-116 [6]) [%] | inhibition of growth at 10 µM (HCT-15 [7]) [%] | inhibition of growth at 1 µM (HCT-15 [8]) [%] | inhibition of growth at 10 µM (MCF7 [9]) [%] | inhibition of growth at 1 µM (MCF7 [10]) [%] | inhibition of growth at 10 µM [11] [%] | inhibition of growth at 1 µM [12] [%] | inhibition of growth at 10 µM (HL-60 [13]) [%] | inhibition of growth at 1 µM (HL-60 [14]) [%] | inhibition of growth at 10 µM [15] [%] | inhibition of growth at 1 µM [16] [%] |
| --- | --- | --- | --- | --- | --- | --- | --- | --- | --- | --- | --- | --- | --- | --- | --- | --- |
| 5300 | 900 | O=C1NC2CCc3cccc(c32)-c2c1[nH]c1ccccc21 (centres undefined) | 81 | 63 | 80 | 64 | 87 | 75 | 39 | 46 | 72 | 67 | 90 | 83 | 81 | 70 |
| 4200 | 5000 | O=C1c2[nH]c3ccccc3c2-c2ccccc2C2CCCN12 (centres undefined) | 100 | 27 | 81 | 64 | 84 | 78 | 55 | 28 | 75 | 56 | 84 | 49 | 80 | 49 |
| 4100 | 2 | CC[C@H]1c2ccccc2-c2c([nH]c3ccccc23)C(=O)N1C | 100 | 100 | 100 | 91 | 100 | 92 | 96 | 85 | 92 | 75 | 100 | 85 | 89 | 70 |
| 1800 | 35 | CC[C@@H]1NC(=O)c2[nH]c3ccccc3c2-c2ccccc21 | 100 | 100 | 100 | 85 | 100 | 94 | 92 | 82 | 96 | 84 | 100 | 90 | 95 | 78 |
